Measurements published in ChEMBL document CHEMBL1138115, “The synthesis and aqueous superoxide anion scavenging of water-dispersible lutein esters” (2006).
Where a name gives a salt, the structure may show the parent alone.

Experiments:
Assay type in all cases: functional
Conditions in all cases: Homo sapiens
PMNL [1] = experiment: Inhibition of Superoxide radical scavenging activity in water at 3.0 mM in PMA-stimulated PMN
Outline: (§1)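 Human PMNs were isolated by Percoll gradient (density 1.080 g/mL) from fresh venous blood of a single volunteer and suspended in PAG-CM buffer (PIPES pH 7.4, HSA, glucose, 1 mM CaCl2/MgCl2). 1 × 10⁶ cells were preincubated 5 min with compound in water or 40% EtOH, then stimulated with PMA (1 ng/mL). Superoxide was spin-trapped with DEPMPO (10 mM) and read by X-band EPR. Results are mean % signal inhibition, N=3 per formulation except one N=1.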

PMNL [2] = experiment: Inhibition of Superoxide radical scavenging activity in water at 1.0 mM in PMA-stimulated PMN; outline: as §1
PMNL [3] = experiment: Inhibition of Superoxide radical scavenging activity in 40% EtOH at 0.1 mM in PMA-stimulated PMN; outline: as §1
PMNL [4] = experiment: Inhibition of Superoxide radical scavenging activity in water at 0.1 mM in PMA-stimulated PMN; outline: as §1
PMNL [5] = experiment: Inhibition of Superoxide radical scavenging activity in water at 5.0 mM in PMA-stimulated PMN; outline: as §1

Row | Structure (SMILES) | inhibition at 3000 µM (PMNL [1]) [%] | inhibition at 1000 µM (PMNL [2]) [%] | inhibition at 100 µM (PMNL [3]) [%] | inhibition at 100 µM (PMNL [4]) [%] | inhibition at 5000 µM (PMNL [5]) [%]
1 | CC1=CC(OC(=O)CCC(=O)O)CC(C)(C)C1/C=C/C(C)=C/C=C/C(C)=C/C=C/C=C(C)/C=C/C=C(C)/C=C/C1=C(C)CC(OC(=O)CCC(=O)O)CC1(C)C (stereo not given) [LUTEIN DISUCCINATE SODIUM SALT] | 61.7 | 13 | 5 | 0 | 74.7
2 | CC1=CC(OP(=O)(O)O)CC(C)(C)C1/C=C/C(C)=C/C=C/C(C)=C/C=C/C=C(C)/C=C/C=C(C)/C=C/C1=C(C)CC(OP(=O)(O)O)CC1(C)C (stereo not given) [LUTEIN DIPHOSPHATE SODIUM SALT] | 72.3 | 9.3 | 18 | 0 | 91
